The text below walks through data of ChEMBL document CHEMBL4673366, “Cyclic Phosphopantothenic Acid Prodrugs for Treatment of Pantothenate Kinase-Associated Neurodegeneration” (J Med Chem, 2020).

Data set [1] has as its system IMR-32. In words: Increase in tubulin acetylation in human IMR-32 PANK2 knockdown cells at 50 uM for 48 hrs by Western blot analysis. Type of data set: functional. For orientation: In western blotting, separated proteins are transferred to a membrane and probed.
Data set [2] deals with IMR-32. As to the kind of experiment: Decrease in lipid droplet content in human IMR-32 PANK2 knockdown cells at 10 uM for 48 hrs by Nile red staining based inverted microscopic analysis. Type of data set: functional. Summed up:
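PANK2-knockout neuroblastoma cells were treated for 48 h, then fixed and stained with 100 ng/mL Nile Red. Cells were imaged on an inverted microscope at 60×, and lipid droplet content was quantified by plate fluorimetry. Data are mean ± sd of two biological replicates, each in duplicate; two-tailed paired Student's t-test.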

The subject of data set [3] is IMR-32. In words: Increase in histone H3 acetylation in human IMR-32 PANK2 knockdown cells at 50 uM for 48 hrs by Western blot analysis. Type of data set: functional.
The nature of data set [4]: Effect on free coenzyme A level in C57BL6 mouse brain at 500 mg/kg, po administered as single dose measured after 6 hr UPLC quadrupole-time-of-flight mass spectrometry (Rvb =100%). Type of data set: functional. Summed up: (§1)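 C57BL6 mice, three per time point, received one oral 500 mg/kg dose of isotopically labeled prodrug, and brains were taken at 0, 1, 6 and 24 h. Brains were homogenized in water (3 mL/g), protein was precipitated with MeOH, and dried supernatant was reconstituted in 10 mM ammonium acetate (pH ~5). Analysis was UPLC-QTOF MS in positive ESI, scoring labeled CoA (+6, +4 amu) as a share of free CoA.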

Data set [5] in a line: Induction of Coenzyme A regeneration in human IMR-32 PANK2 knockdown cells at 50 uM for 24 hrs by HPLC analysis relative to control. Type of data set: functional. Summed up: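 PANK2-knockout neuroblastoma cells were grown in MEM with 10% FBS and 1 µg/mL puromycin and seeded at 0.2×10⁶ cells/well. After 72 h, they were dosed at 50 µM in DMSO (final 0.1%) at 37 °C. Washed, frozen pellets were reconstituted in ammonium acetate (pH 5.1) with internal standard, and free CoA was measured by LC-MS/MS. Intracellular volume was taken as 2 µL/10⁶ cells; results are fold over vehicle-treated cells.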

Data set [6] is described as follows: Effect on free coenzyme A level in C57BL6 mouse brain at 500 mg/kg, po administered as single dose measured after 1 hr UPLC quadrupole-time-of-flight mass spectrometry (Rvb =100%). Type of data set: functional. The procedure, abridged: as §1
Data set [7] in a line: Effect on free coenzyme A level in C57BL6 mouse brain at 500 mg/kg, po administered as single dose measured after 24 hrs UPLC quadrupole-time-of-flight mass spectrometry (Rvb =100%). Type of data set: functional. Summed up: as §1
A short description of data set [8]: Stability of compound in human plasma assessed as half life. Type of data set: ADME, cell-free.

SMILES strings stand for the structures. Active and inactive are the calls of the source. Bounds are passed on as bounds.

`COC(=O)CCNC(=O)[C@@H]1OP(=O)(OCOC(=O)C(C)(C)C)OCC1(C)C` (mixture of isomers): the result in the data set with IMR-32 [1] and in the data set with IMR-32 [3] was Active. In the data set on IMR-32 [2], the inhibition result was “Active”. Besides, the results for the Activity in data set [4], in data set [6] and in data set [7] were 92%, 100% and 85%, respectively. For the same compound, the “fold change (FC)” value in data set [5] is reported as 180.
What is called half-life is the time needed for the level to fall by half in the phase considered. With `COC(=O)CCNC(=O)[C@@H]1O[P@](=O)(OCOC(=O)c2cncs2)OCC1(C)C` (relative stereo), the half-life in data set [8] is < 9.6 min.
On the same count and under the same terms, then `COC(=O)CCNC(=O)[C@@H]1O[P@@](=O)(OCOC(=O)c2cncs2)OCC1(C)C` (relative stereo), with < 9.6 min.
